Reference: ChEMBL document CHEMBL1926588, “Sulfur and selenium derivatives of quinazoline and pyrido[2,3-d]pyrimidine: synthesis and study of their potential cytotoxic activity in vitro” (Eur J Med Chem, 2012)

Tests used:
CCRF-CEM = experiment: Cytotoxicity against human CCRF-CEM cells after 72 hrs by MTT assay; assay type: functional; settings: for CC50: read-out: LC50 (the source's name)
Summary of the method: (§1)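 MTT read-out after 72 h exposure at 37 °C in humidified 5% CO2, with five concentrations between 0.01 and 100. GI50 is 50% growth reduction versus untreated controls, TGI is complete growth inhibition, and LC50 is the concentration killing 50% of cells. Minimum three independent experiments.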

HT-29 = experiment: Cytotoxicity against human HT-29 cells after 72 hrs by MTT assay; assay type: functional; settings: HT-29, 72 h; for CC50: read-out: LC50 (the source's name); summary of the method: as §1
[1] = Cytotoxicity against human BEAS2B cells after 72 hrs by MTT assay; assay type: cell-based, BEAS-2B; settings: for GI50 at 72 h: BEAS2B cells; for LC50 / TGI: beas-2b, 72 h; summary of the method: as §1
[2] = Cytotoxicity against human 184B5 cells after 72 hrs by MTT assay; assay type: cell-based; settings: for GI50 at 72 h: 184B5 cells; for LC50 / TGI: 184b5, 72 h; summary of the method: as §1
MCF7 = experiment: Cytotoxicity against human MCF7 cells after 72 hrs by MTT assay; assay type: functional; settings: MCF7, 72 h; summary of the method: as §1
[3] = Cytotoxicity against human HTB-54 cells after 72 hrs by MTT assay; assay type: functional; settings: HTB-54, 72 h; for CC50: read-out: LC50 (the source's name); summary of the method: as §1

Row | SMILES | GI50 (CCRF-CEM) [µM] | TGI (CCRF-CEM) [µM] | CC50 (CCRF-CEM) [µM] | GI50 (HT-29) [µM] | TGI (HT-29) [µM] | CC50 (HT-29) [µM] | GI50 at 72 h [1] [µM] | LC50 [1] [µM] | TGI [1] [µM] | GI50 at 72 h [2] [µM] | LC50 [2] [µM] | TGI [2] [µM] | GI50 (MCF7) [µM] | LC50 (MCF7) [µM] | TGI (MCF7) [µM] | GI50 [3] [µM] | TGI [3] [µM] | CC50 [3] [µM]
1 | C[Se]c1nc(NCc2ccccc2)c2ccccc2n1 | 39.8 | 61.6 | 83.5 | 42.8 | 81 | > 100 | 0.57 | 78.3 | 36.96 | 3.72 | 73.66 | 12.41 | 15.8 | > 100 | 67 | 74.6 | > 100 | > 100
2 | CSc1ccc(CNc2nc([SeH])nc3ccccc23)cc1 | 71.9 | > 100 | > 100 | 42.9 | > 100 | > 100 | 0.41 | > 100 | 58.21 | 6.84 | > 100 | 86.27 | 48.1 | > 100 | > 100 | 45.5 | > 100 | > 100
3 | CSc1nc(NCc2ccc([Se]C)cc2)c2ccccc2n1 | 63.3 | > 100 | > 100 | > 100 | > 100 | > 100 | 73.5 | > 100 | > 100 | 70.3 | > 100 | > 100 | 36.4 | > 100 | > 100 | 57 | > 100 | > 100
4 | COc1ccc(CNc2nc(SC)nc3ncccc23)cc1 | > 100 | > 100 | > 100 | > 100 | > 100 | > 100 | 58.5 | > 100 | > 100 | 34.2 | > 100 | 69.77 | 48.1 | > 100 | > 100 | > 100 | > 100 | > 100
5 | C[Se]c1nc(N)c2ccccc2n1 | 65.1 | > 100 | > 100 | 27.6 | 74.8 | > 100 | 23.6 | 85.52 | 54.56 | 24.4 | 93.68 | 59.04 | 46.5 | > 100 | > 100 | 18 | 88.7 | > 100
6 | Nc1nc([SeH])nc2ccccc12 | 25.7 | 52.4 | 79.1 | 52.2 | > 100 | > 100 | 0.08 | > 100 | > 100 | 0.69 | 80.37 | 36.65 | 0.15 | > 100 | > 100 | 0.04 | 3.63 | > 100
7 | CCCCCSc1nc(NCc2ccc([Se]C)cc2)c2ccccc2n1 | > 100 | > 100 | > 100 | 14.4 | > 100 | > 100 | 31.2 | > 100 | > 100 | 73 | > 100 | > 100 | 13 | > 100 | 75.2 | 19.8 | 50 | 80.2
8 | CSc1ccc(CNc2nc([Se]C)nc3ccccc23)cc1 | 48.7 | 86.9 | > 100 | 72.7 | > 100 | > 100 | 35.9 | > 100 | 78.54 | 37.1 | > 100 | > 100 | 54.1 | > 100 | > 100 | 37.9 | 72.4 | > 100
9 | Sc1nc(NCc2ccccc2)c2ccccc2n1 | 82.4 | > 100 | > 100 | 10.1 | 63.5 | > 100 | 66.3 | > 100 | > 100 | 49.6 | > 100 | > 100 | 27.2 | > 100 | > 100 | 15.2 | > 100 | > 100
10 | CSc1nc(NCc2ccccc2)c2ccccc2n1 | 87.9 | > 100 | > 100 | 36.5 | > 100 | > 100 | 38.9 | > 100 | 88.24 | 28.9 | > 100 | > 100 | 41.5 | > 100 | 82.8 | 37.9 | 82.3 | > 100
11 | COc1ccc(CNc2nc(S)nc3ccccc23)cc1 | 10.4 | 41 | 71.6 | 6.49 | 28.6 | 63.9 | 6.13 | 70.18 | 32.5 | 7.83 | 69.23 | 36.55 | 7.08 | 78.4 | 36.5 | 13.5 | 45.5 | 77.6
12 | CCCCC[Se]c1nc(N)c2cccnc2n1 | 12.9 | 42.8 | 72.6 | 5.91 | 20 | 62.1 | 16.3 | 73.48 | 44.89 | 10.3 | 70.14 | 40.23 | 22.7 | 85 | 53.8 | 8.78 | 51 | 98.5
13 | COc1ccc(CNc2nc(SC)nc3ccccc23)cc1 | 93.7 | > 100 | > 100 | 70.2 | > 100 | > 100 | 21.7 | > 100 | 96.24 | 85.6 | > 100 | > 100 | 30.9 | > 100 | 85.1 | 93.7 | > 100 | > 100
14 | CSc1nc(NCc2ccccc2)c2cccnc2n1 | 56.3 | 98.5 | > 100 | 87.1 | > 100 | > 100 | 25.9 | 97.51 | 61.7 | 49 | > 100 | > 100 | 39.4 | > 100 | > 100 | 5.08 | 51.6 | > 100
15 | CCCCC[Se]c1nc([Se]CCCCC)c2cccnc2n1 | > 100 | > 100 | > 100 | > 100 | > 100 | > 100 | > 100 | > 100 | > 100 | 52.8 | > 100 | > 100 | 40.8 | 94.6 | 67.7 | 15.2 | 60.5 | > 100
16 | CSc1nc(Nc2ccccc2)c2ccccc2n1 | 74.6 | > 100 | > 100 | 65.8 | > 100 | > 100 | 54.8 | > 100 | > 100 | > 100 | > 100 | > 100 | 78.4 | > 100 | > 100 | 55.8 | > 100 | > 100
17 | CCCCC[Se]c1nc([Se]CCCCC)c2ccccc2n1 | 65.7 | > 100 | > 100 | > 100 | > 100 | > 100 | > 100 | > 100 | > 100 | 71.3 | > 100 | > 100 | 38.4 | > 100 | 95.1 | > 100 | > 100 | > 100
18 | COc1cc([C@@H]2c3cc4c(cc3[C@@H](O[C@@H]3O[C@@H]5CO[C@@H](C)O[C@H]5[C@H](O)[C@H]3O)[C@H]3COC(=O)[C@H]23)OCO4)cc(OC)c1O [ETOPOSIDE] | 12.6 | 50.1 | > 100 |  | > 100 | > 100 |  |  |  |  |  |  |  |  | > 100 |  |  | 
19 | [SeH]c1nc([SeH])c2cccnc2n1 |  |  |  |  |  |  |  |  |  | 0.71 | 67.5 | 8.26 | 9.83 | 82.7 | 46.1 | 4.03 | 7.93 | 68.4
